According to ChEMBL document CHEMBL4715813, “Allicin-inspired pyridyl disulfides as antimicrobial agents for multidrug-resistant Staphylococcus aureus” (Eur J Med Chem, 2018):
≈ marks a conversion by molar mass, not a printed value.

Key:
Bacillus anthracis = test: Antibacterial activity against Bacillus anthracis Sterne 34F2 assessed as zone of inhibition by disc diffusion method; format: functional
Enterococcus faecium = test: Antibacterial activity against vancomycin-resistant Enterococcus faecium ATCC 700221 assessed as zone of inhibition by disc diffusion method; format: functional
Enterococcus faecalis = test: Antibacterial activity against vancomycin-susceptible Enterococcus faecalis ATCC 29212 assessed as zone of inhibition by disc diffusion method; format: functional
Staphylococcus aureus [1] = test: Antibacterial activity against methicillin-susceptible Staphylococcus aureus ATCC 25923 assessed as zone of inhibition by disc diffusion method; format: functional
Staphylococcus aureus [2] = test: Antibacterial activity against community acquired methicillin-resistant Staphylococcus aureus BAA 1747 assessed as zone of inhibition by disc diffusion method; format: functional
Staphylococcus aureus [3] = test: Antibacterial activity against hospital acquired methicillin-resistant Staphylococcus aureus ATCC 43300 assessed as zone of inhibition by disc diffusion method; format: functional
Staphylococcus aureus [4] = test: Antibacterial activity against heterogeneous vancomycin-intermediate resistant Staphylococcus aureus Mu3 ATCC 700698 assessed as zone of inhibition by disc diffusion method; format: functional
Staphylococcus aureus [5] = test: Antibacterial activity against vancomycin-intermediate resistant Staphylococcus aureus Mu50 ATCC 700699 assessed as zone of inhibition by disc diffusion method; format: functional
Staphylococcus aureus [6] = test: Antibacterial activity against vancomycin-resistant Staphylococcus aureus HIP11714 assessed as zone of inhibition by disc diffusion method; format: functional
[7] = test system: Staphylococcus epidermidis; test: Antibacterial activity against Staphylococcus epidermidis ATCC 14990 assessed as zone of inhibition by disc diffusion method; format: functional
Staphylococcus aureus [8] = test: Antibacterial activity against methicillin-susceptible Staphylococcus aureus ATCC 25923 assessed as bacterial growth inhibition incubated for 20 hrs by broth dilution method; format: functional
Method in brief: (§1)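 Broth microdilution: 0.5 McFarland suspension from an overnight culture, diluted 1:100 in cation-adjusted Mueller Hinton broth (CAMHB), given serial dilutions of test agent for 20 h at 37 °C. MIC is the lowest concentration with no visible growth.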

Staphylococcus aureus [9] = test: Bactericidal activity against methicillin-susceptible Staphylococcus aureus ATCC 25923 assessed as bacterial killing incubated for over night; format: functional
Method in brief: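 5 μL from each well was spotted on agar and incubated overnight. MBC was taken as the lowest concentration with no visible growth.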

Staphylococcus aureus [10] = test: Ratio of MBC to MIC against methicillin-susceptible Staphylococcus aureus ATCC 25923; format: functional
Method in brief: (§2)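 For MBC, 5 μL from each well was spotted on agar and incubated overnight; MBC is the lowest concentration with no visible growth. Ratio taken as MBC over MIC.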

Staphylococcus aureus [11] = test: Antibacterial activity against methicillin-resistant Staphylococcus aureus ATCC 43300 assessed as bacterial growth inhibition incubated for 20 hrs by broth dilution method; format: functional; method in brief: as §1
Staphylococcus aureus [12] = test: Bactericidal activity against methicillin-resistant Staphylococcus aureus ATCC 43300 assessed as bacterial killing incubated for over night; format: functional; method in brief: as §2
Staphylococcus aureus [13] = test: Ratio of MBC to MIC against methicillin-resistant Staphylococcus aureus ATCC 43300; format: functional; method in brief: as §2
Staphylococcus aureus [14] = test: Antibacterial activity against linezolid-resistant Staphylococcus aureus assessed as bacterial growth inhibition incubated for 20 hrs by broth dilution method; format: functional; method in brief: as §1
Staphylococcus aureus [15] = test: Bactericidal activity against linezolid-resistant Staphylococcus aureus assessed as bacterial killing incubated for over night
Staphylococcus aureus [16] = test: Ratio of MBC to MIC against linezolid-resistant Staphylococcus aureus; format: functional; method in brief: as §2
Staphylococcus aureus [17] = test: Antibacterial activity against heterogeneous vancomycin-intermediate Staphylococcus aureus Mu3 ATCC 700698 assessed as bacterial growth inhibition incubated for 20 hrs by broth dilution method; format: functional; method in brief: as §1
Staphylococcus aureus [18] = test: Bactericidal activity against heterogeneous vancomycin-intermediate Staphylococcus aureus Mu3 ATCC 700698 assessed as bacterial killing incubated for over night; format: functional; method in brief: as §2
Staphylococcus aureus [19] = test: Ratio of MBC to MIC against heterogeneous vancomycin-intermediate Staphylococcus aureus Mu3 ATCC 700698; format: functional; method in brief: as §2
Staphylococcus aureus [20] = test: Antibacterial activity against vancomycin-intermediate resistant Staphylococcus aureus Mu50 ATCC 700699 assessed as bacterial growth inhibition incubated for 20 hrs by broth dilution method; format: functional; method in brief: as §1
Staphylococcus aureus [21] = test: Bactericidal activity against vancomycin-intermediate resistant Staphylococcus aureus Mu50 ATCC 700699 assessed as bacterial killing incubated for over night; format: functional; method in brief: as §2
Staphylococcus aureus [22] = test: Ratio of MBC to MIC against vancomycin-intermediate resistant Staphylococcus aureus Mu50 ATCC 700699; format: functional; method in brief: as §2
Staphylococcus aureus [23] = test: Antibacterial activity against vancomycin-resistant Staphylococcus aureus HIP11714 assessed as inhibition of bacterial growth incubated for 20 hrs by broth microdilution method; format: functional; details: HIP11714, 20 h; method in brief: as §1
Staphylococcus aureus [24] = test: Antibacterial activity against vancomycin-intermediate Staphylococcus aureus clinical isolate 12 assessed as bacterial growth inhibition after 20 hrs by broth microdilution assay; format: functional; method in brief: as §1
Staphylococcus aureus [25] = test: Antibacterial activity against vancomycin-resistant Staphylococcus aureus clinical isolate 10 assessed as bacterial growth inhibition after 20 hrs by broth microdilution assay; format: functional; method in brief: as §1
Staphylococcus aureus [26] = test: Antibacterial activity against methicillin-susceptible Staphylococcus aureus ATCC 25923 in presence of glutathione; format: functional
Method in brief: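 Broth microdilution MIC: a 0.5 McFarland suspension from overnight culture was diluted 1:100 in cation-adjusted Mueller Hinton broth supplemented with glutathione 100 μM. It was exposed to serial dilutions for 20 h at 37 °C. MIC was taken as the lowest concentration with no visible growth.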

Staphylococcus aureus [27] = test: Antibacterial activity against methicillin-susceptible Staphylococcus aureus ATCC 25923 in presence of 0.05% v/v albumin; format: functional
Staphylococcus aureus [28] = test: Antibacterial activity against methicillin-susceptible Staphylococcus aureus ATCC 25923 in presence of 5% v/v serum; format: functional
Staphylococcus aureus [29] = test: Antibacterial activity against methicillin-susceptible Staphylococcus aureus ATCC 25923 in presence of 10% v/v serum; format: functional
Klebsiella pneumoniae = test: Antibacterial activity against multidrug-resistant Klebsiella pneumoniae ATCC 700603 assessed as zone of inhibition by disc diffusion method; format: functional
Enterobacter cloacae = test: Antibacterial activity against Enterobacter cloacae ATCC 23355 assessed as zone of inhibition by disc diffusion method; format: functional
Escherichia coli = test: Antibacterial activity against beta-lactam resistant Escherichia coli BAA 2326 assessed as zone of inhibition by disc diffusion method; format: functional
Acinetobacter baumannii [30] = test: Antibacterial activity against multidrug-resistant Acinetobacter baumannii BAA 1605 assessed as zone of inhibition by disc diffusion method; format: functional
Acinetobacter baumannii [31] = test: Antibacterial activity against Acinetobacter baumannii ATCC 19606 assessed as zone of inhibition by disc diffusion method; format: functional
Pseudomonas aeruginosa = test: Antibacterial activity against Pseudomonas aeruginosa ATCC 15422 assessed as zone of inhibition by disc diffusion method; format: functional
Staphylococcus aureus [32] = test: Bactericidal activity against Vancomycin-resistant Staphylococcus aureus HIP11714 assessed as bacterial killing incubated for over night; format: functional; method in brief: as §2

SMILES	diameter of the inhibition zone (DIZ) (Bacillus anthracis) [mm]	diameter of the inhibition zone (DIZ) (Enterococcus faecium) [mm]	diameter of the inhibition zone (DIZ) (Enterococcus faecalis) [mm]	diameter of the inhibition zone (DIZ) (Staphylococcus aureus [1]) [mm]	diameter of the inhibition zone (DIZ) (Staphylococcus aureus [2]) [mm]	diameter of the inhibition zone (DIZ) (Staphylococcus aureus [3]) [mm]	diameter of the inhibition zone (DIZ) (Staphylococcus aureus [4]) [mm]	diameter of the inhibition zone (DIZ) (Staphylococcus aureus [5]) [mm]	diameter of the inhibition zone (DIZ) (Staphylococcus aureus [6]) [mm]	diameter of the inhibition zone (DIZ) [7] [mm]	MIC (Staphylococcus aureus [8]) [µM]	MBC (Staphylococcus aureus [9]) [µM]	Ratio (Staphylococcus aureus [10])	MIC (Staphylococcus aureus [11]) [µM]	MBC (Staphylococcus aureus [12]) [µM]	MIC (Staphylococcus aureus [14]) [µM]	MIC (Staphylococcus aureus [17]) [µM]	MBC (Staphylococcus aureus [18]) [µM]	Ratio (Staphylococcus aureus [19])	MIC (Staphylococcus aureus [20]) [µM]	further results
CN[C@H](CC(C)C)C(=O)N[C@H]1C(=O)N[C@@H](CC(N)=O)C(=O)N[C@H]2C(=O)N[C@H]3C(=O)N[C@H](C(=O)N[C@H](C(=O)O)c4cc(O)cc(O)c4-c4cc3ccc4O)[C@H](O)c3ccc(c(Cl)c3)Oc3cc2cc(c3O[C@@H]2O[C@H](CO)[C@@H](O)[C@H](O)[C@H]2O[C@H]2C[C@](C)(N)[C@H](O)[C@H](C)O2)Oc2ccc(cc2Cl)[C@H]1O [VANCOMYCIN]	26	0	21	22	20	21	20	20	11	24	0.78 (≈ 1.13 µg/mL)	1.56 (≈ 2.26 µg/mL)	2	0.39 (≈ 0.565 µg/mL)	0.78 (≈ 1.13 µg/mL)	0.78 (≈ 1.13 µg/mL)	0.78 (≈ 1.13 µg/mL)	0.78 (≈ 1.13 µg/mL)	1	3.13 (≈ 4.54 µg/mL)	Ratio (Staphylococcus aureus [13]): 2; MBC (Staphylococcus aureus [15]): 1.56 µM (≈ 2.26 µg/mL); Ratio (Staphylococcus aureus [16]): 2; MBC (Staphylococcus aureus [21]): 3.13 µM (≈ 4.54 µg/mL); Ratio (Staphylococcus aureus [22]): 1; MIC (Staphylococcus aureus [23]): > 50 µM; MIC50 (Staphylococcus aureus [24]): 3.13 µM (≈ 4.54 µg/mL); MIC90 (Staphylococcus aureus [24]): 3.13 µM (≈ 4.54 µg/mL); MIC50 (Staphylococcus aureus [25]): > 50 µM; MIC90 (Staphylococcus aureus [25]): > 50 µM; MIC (Staphylococcus aureus [26]): 0.78 µM; MIC (Staphylococcus aureus [27]): 0.78 µM; MIC (Staphylococcus aureus [28]): 0.78 µM; MIC (Staphylococcus aureus [29]): 0.78 µM
CCCCCCCCCSSc1ccccn1	25	8	8	20	19	22	22	30	21	41	12.5 (≈ 3.37 µg/mL)	> 50	>4	6.25 (≈ 1.68 µg/mL)	> 50	25 (≈ 6.74 µg/mL)	6.25 (≈ 1.68 µg/mL)	> 50	>8	1.56 (≈ 0.42 µg/mL)	diameter of the inhibition zone (DIZ) (Klebsiella pneumoniae): 0 mm; diameter of the inhibition zone (DIZ) (Enterobacter cloacae): 0 mm; diameter of the inhibition zone (DIZ) (Escherichia coli): 0 mm; diameter of the inhibition zone (DIZ) (Acinetobacter baumannii [30]): 0 mm; diameter of the inhibition zone (DIZ) (Acinetobacter baumannii [31]): 0 mm; diameter of the inhibition zone (DIZ) (Pseudomonas aeruginosa): 0 mm; MBC (Staphylococcus aureus [21]): 25 µM (≈ 6.74 µg/mL); Ratio (Staphylococcus aureus [22]): 16; MIC (Staphylococcus aureus [23]): 12.5 µM (≈ 3.37 µg/mL); MBC (Staphylococcus aureus [32]): > 50 µM; MIC50 (Staphylococcus aureus [24]): 6.25 µM (≈ 1.68 µg/mL); MIC90 (Staphylococcus aureus [24]): 12.5 µM (≈ 3.37 µg/mL); MIC50 (Staphylococcus aureus [25]): 6.25 µM (≈ 1.68 µg/mL); MIC90 (Staphylococcus aureus [25]): 12.5 µM (≈ 3.37 µg/mL); MIC (Staphylococcus aureus [26]): 50 µM; MIC (Staphylococcus aureus [27]): 25 µM; MIC (Staphylococcus aureus [28]): 25 µM; MIC (Staphylococcus aureus [29]): 50 µM
